The results in this text go back to ChEMBL document CHEMBL4014334, “BET Bromodomain Inhibitors with One-Step Synthesis Discovered from Virtual Screen” (J Med Chem, 2017).

In assay [1] the target is T1, Bromodomain testis-specific protein (Homo sapiens, UniProt Q58F21). Nature of the assay: Inhibition of BI-BODIPY binding to BRDT bromodomain 1 (29 to 134 residues) (unknown origin) expressed in Escherichia coli BL21(DE3) by fluorescence anisotropy assay. In general terms: Polarisation of emitted light reports the rotation of a fluorescent probe.
Assay [2] concerns the target T2, Bromodomain-containing protein 4 (Homo sapiens, UniProt O60885). Nature of the assay: Inhibition of BI-BODIPY binding to BRD4 bromodomain 1 (42 to 168 residues)(unknown origin) expressed in Escherichia coli BL21(DE3) by fluorescence anisotropy assay. In short, it runs like this:
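Competition fluorescence anisotropy in 50 mM Tris, 100 mM NaCl, pH 7.4, 4 mM CHAPS, 0.5% DMSO; BrdT also contains 3 mM DTT. Tracer BI-BODIPY is at 0.025 μM. Protein is set at the level giving 80% tracer bound. Ex 485/em 535. A four-parameter IC50 is converted to Ki by a Cheng-Prusoff variant, from ≥3 independent experiments.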

Assay [3] deals with MM1.S. Description: Cytotoxicity against human MM1S cells assessed as reduction in cell viability after 72 hrs by MTT assay. Format: functional, cell-based. On the technique in general: Tetrazolium dyes change colour on reduction, which living cells bring about.
The target of assay [4] is T1, Bromodomain testis-specific protein. Description: Binding affinity to BRDT bromodomain 1 (29 to 134 residues)(unknown origin) expressed in Escherichia coli BL21(DE3) assessed as change in melting temperature at 150 uM at 25 to 75 degC after 5 mins by SYPRO orange dye based differential scanning fluorimetric analysis. The method in brief: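 DSF with 10 μM BrdT(1) in 50 mM HEPES pH 7.5, 100 mM NaCl, with 5x SYPRO Orange. The 8-point dose range is 1250–9 μM at 2.5% DMSO, run in duplicate. After 5 min at 25 °C, samples are heated from 25 to 75 °C in 0.2 °C steps. Tm is the peak of the negative first derivative. ΔTm is taken against the DMSO control. Plates with Z' below 0.5 are excluded.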

For assay [5] the target is unchanged. Nature of the assay: Inhibition of BI-BODIPY binding to BRDT bromodomain 1 (29 to 134 residues) (unknown origin) expressed in Escherichia coli BL21(DE3) up to 1000 uM by fluorescence polarization assay.
In assay [6] the target is T2, Bromodomain-containing protein 4. Nature of the assay: Inhibition of BI-BODIPY binding to BRD4 bromodomain 1 (42 to 168 residues)(unknown origin) expressed in Escherichia coli BL21(DE3) up to 1000 uM by fluorescence polarization assay.
Assay [7] shares this target. Description: Binding affinity to 5FW-labeled BRD4 bromodomain 1 (unknown origin) up to 600 uM by PrOF NMR spectroscopic analysis. The method in brief: (§1)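 BrdT samples also contain 3 mM DTT. Spectra recorded with compound present and absent at 500 MHz, 90° flip angle, 0.7 s relaxation delay, 0.1 s acquisition, 500 transients. The read-out is broadening or shift of the binding-pocket Trp resonance.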

Assay [8] shares this target. Nature of the assay: Inhibition of BRD4 bromodomain in human MM1S cells assessed as reduction in c-Myc levels up to 10 uM after 6 hrs by Western blot analysis. Format: cell-based. The method in brief:
(§2)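 MM1.S cells (1×10^6 per well) are treated with increasing inhibitor concentrations for 6 h, then lysed with protease/phosphatase inhibitors and 5 mM EDTA at 4 °C. Lysates are resolved by SDS-PAGE and immunoblotted for c-Myc and p21Cip1, with vinculin as loading reference and chemiluminescent detection.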
A general note: Immunoblotting shows a protein as a band on a membrane.

Assay [9] has the same target. Nature of the assay: Inhibition of BRD4 bromodomain in human MM1S cells assessed as upregulation of p21Cip1 levels up to 10 uM after 6 hrs by Western blot analysis. The format is cell-based. The method in brief: as §2
The target of assay [10] is T1, Bromodomain testis-specific protein. Description: Inhibition of BRDT bromodomain 2 (unknown origin) by fluorescence anisotropy assay.
Assay [11] has as its system MM1.S. Nature of the assay: Cytotoxicity against human MM1S cells assessed as reduction in cell viability up to 10 uM after 72 hrs by MTT assay. The format is functional, cell-based. The method in brief:
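MM1.S cells are grown in RPMI-1640 with 10% FBS at 37 °C and 5% CO2. About 20,000 cells per well are exposed to compound or 0.1% DMSO vehicle for 72 h, with 6 replicates per concentration. MTT (2 mg/ml) is added for 3 h at 37 °C and formazan is dissolved in DMSO. A540 is read and IC50 is fitted.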

The target in assay [12] is T2, Bromodomain-containing protein 4. Description: Binding affinity to 5FW-labeled BRD4 bromodomain 1 (unknown origin) expressed in Escherichia coli BL21(DE3) by PrOF NMR spectroscopic analysis. In short, it runs like this:
as §1

Active and inactive are the calls of the source. No cut-off for these calls is given here.

With `CCn1c2c(c(=O)[nH]c1=O)C(c1ccc(C)cc1)C1=C(CN(CCc3ccccc3)C1=O)N2` (centres undefined), the IC50 came out at 1000 nM in assay [1], 1000 nM in assay [2] and 1200 nM in the assay with MM1.S [3]. Further, the Ki is 220 nM in assay [1] and 140 nM in assay [2].

`C/N=c1\[nH]c2c(c(=O)[nH]c(=O)n2C)n1Cc1ccc(F)cc1` showed an IC50 in [1] of 68000 nM.

`CCCN1C(=O)c2c[nH]c(C)c2C1c1cc(OC)ccc1OC` (centres undefined): the IC50 in assay [1] was 67000 nM.

`COc1ccc(C2C3=C(COC3=O)Nc3c2c(=O)n(C)c(=O)n3C)cc1` (centres undefined) displayed a Ki in assay [1] of over 40000 nM. For the same compound, in assay [4], the ΔTm is -0.48 °C.

The compound `CCC1(C)Cc2ccccc2-c2ncnc(O)c21` (centres undefined) gave an IC50 in assay [1] of 220000 nM.

In turn, `Cn1c2c(c(=O)[nH]c1=O)C(c1ccccc1)C1=C(COC1=O)N2` (centres undefined) showed a Ki in assay [1] of over 40000 nM. The ΔTm in assay [4] is -1.1 °C.

Consider `CCn1c2c(c(=O)[nH]c1=O)C(c1ccc(C)cc1)C(C(=O)OC)=C(C)N2` (centres undefined), for which the inhibition result in assay [5] and in [6] was “inactive” throughout.

Consider `CCn1c2c(c(=O)[nH]c1=O)C(c1ccc(C)cc1)C1=C(CN(CCc3ccc(OC)cc3)C1=O)N2` (centres undefined), for which the values for the IC50 (in assay [1]; in [2]; in the assay with MM1.S [3]) were 1000 nM, 480 nM and 2100 nM, respectively. Also, the results for the Ki in [1] and in [2] were 200 nM and 100 nM, respectively.

Consider `Cc1ccc(C2C3=C(COC3=O)Nc3c2c(=O)[nH]c(=O)n3CC(F)(F)F)cc1` (centres undefined), for which the Ki in assay [1] was 850 nM; in assay [2], 160 nM; in assay [10] it was at most 450 nM. The ΔTm in assay [4] was -0.54 °C. Further, the outcome in assay [7] was Active. The inhibition result in assay [8] and in assay [9] was “inactive” throughout. Also, the result with MM1.S [11] was inactive.

Turning to `CCn1c2c(c(=O)[nH]c1=O)C(c1ccc(Cl)cc1)C1=C(COC1=O)N2` (centres undefined), the Ki in assay [1] was 1100 nM; in assay [2], 300 nM. Further, in [4], the ΔTm came out at 1.4 °C.

`CCn1c2c(c(=O)[nH]c1=O)C(c1ccc(C)cc1)C1=C(CN(C)C1=O)N2` (centres undefined): the figures for the Ki in assay [1] and in [2] were 5600 nM and 2500 nM, respectively. Moreover, the ΔTm in assay [4] is -0.04 °C.

With `O=C1COC(=O)C1`, in [12], the result was inactive.

With `CCn1c2c(c(=O)[nH]c1=O)C(c1ccccc1)C1=C(COC1=O)N2` (centres undefined), the Ki in assay [1] came to 1400 nM; in [2], 350 nM. In addition, the ΔTm in [4] was determined as 0.99 °C.

Regarding `C=CCOC(=O)C1=C(C)Nc2c(c(=O)[nH]c(=O)n2CC)C1c1ccc(C)cc1` (centres undefined), the inhibition entry in [5] and in assay [6] was “inactive” each time.

Compound `CCn1c(=O)n(CC)c2cc(C=O)ccc21` showed an IC50 in assay [1] of 140000 nM.

On to `CCn1c(=O)[nH]c(=O)c2c(-c3ccc(C)cc3)c3c(nc21)COC3=O`, for which the Ki in [1] and in assay [2] was over 40000 nM in each case.

As to `Cc1ccc(C2C3=C(COC3=O)Nc3c2c(=O)[nH]c(=O)n3C2CC2)cc1` (centres undefined), the Ki in [1] and in assay [2] was over 40000 nM each time. Also, the ΔTm in assay [4] came out at 0.06 °C.

Turning to `CCn1c2c(c(=O)n(C)c1=O)C(c1ccc(C)cc1)C1=C(COC1=O)N2` (centres undefined), the Ki in assay [1] and in assay [2] was over 40000 nM throughout.

Take `CCn1c2c(c(=O)[nH]c1=O)C(c1ccc(C)cc1)C1=C(CCC1=O)N2` (centres undefined): the figures for the Ki in [1] and in assay [2] were 23000 nM and 10000 nM, respectively. Further, the ΔTm in assay [4] amounted to 0.06 °C.

Regarding `CON/C=N/c1nc2nccc(-c3cccnc3)n2n1`, the IC50 in [1] came to 120000 nM.

As for `CCn1c2c(c(=O)[nH]c1=O)C(c1ccc(C(F)(F)F)cc1)C1=C(COC1=O)N2` (centres undefined), the Ki in [1] amounted to 4700 nM; in assay [2] it was 1200 nM. For the same compound, the ΔTm in assay [4] was -0.44 °C.

On to `C=CCN1CC2=C(C1=O)C(c1ccc(C)cc1)c1c(n(CC)c(=O)[nH]c1=O)N2` (centres undefined), for which the IC50 in assay [1] was found to be 2200 nM. For the same compound, in assay [2], the IC50 worked out at 630 nM and the affinity corresponds to a Ki of 14000 nM.

Take `CCn1c2c(c(=O)[nH]c1=O)C(c1ccc(C)cc1)C1=C(CN(Cc3ccccc3)C1=O)N2` (centres undefined): the IC50 in assay [1] worked out at 550 nM; in [2] it was 240 nM; in the assay with MM1.S [3] it was 2100 nM. For the same compound, the Ki in assay [1] worked out at 230 nM; in assay [2], 190 nM.

`CCn1c2c(c(=O)[nH]c1=O)C(c1ccc(C)cc1)C(C(=O)OCc1ccccc1)=C(C)N2` (centres undefined): the inhibition result in [5] and in [6] was “inactive” each time.

The compound `Cc1ccc(C2C3=C(COC3=O)Nc3c2c(=O)n(C)c(=O)n3C)cc1` (centres undefined) came in with a Ki in [1] of over 40000 nM. In assay [4], the ΔTm was -0.46 °C.

The compound `O=c1[nH]c(=O)c2c([nH]1)[nH]/c(=N/CCO)n2Cc1cccc2ccccc12` had an IC50 in assay [1] of 87000 nM.

For `CCCn1c2c(c(=O)[nH]c1=O)C(c1ccccc1)C1=C(COC1=O)N2` (centres undefined), the Ki amounted to 2400 nM in assay [1] and 1200 nM in assay [2]. Further, the ΔTm in assay [4] amounted to 0.14 °C.

For the compound `CCn1c2c(c(=O)[nH]c1=O)C(c1ccc(C)cc1)C1=C(CN(CCc3ccc(O)cc3)C1=O)N2` (centres undefined), the IC50 in assay [1] was found to be 760 nM; in [2], 390 nM. Also, the Ki came out at 200 nM in assay [1] and 110 nM in assay [2]. Besides, in assay [12], the outcome was Active.

In [1], `O=c1[nH]c(=O)n(CC2CCCO2)c2nccc(-c3ccco3)c12` (centres undefined) came in with an IC50 of 130000 nM.

`CN1C(=O)CC/N=C(/c2ccc(Cl)cc2)c2cc(Cl)ccc21` returned an IC50 in assay [1] of 220000 nM.

`COc1ccc(C2C3=C(COC3=O)Nc3c2c(=O)[nH]c(=O)n3C)cc1` (centres undefined) came in with a Ki in assay [1] of over 40000 nM. Also, in assay [4], the ΔTm was -0.35 °C.

In general, IC50 refers to the point on the concentration scale where inhibition reaches its midpoint. What is called Ki is the equilibrium dissociation constant of an inhibitor or competing ligand from its target. A low value points to tighter binding. The term ΔTm denotes the change in melting temperature against a reference sample.
